The source of these data is ChEMBL document CHEMBL3992497, “Synthesis, structure-activity relationships and biological evaluation of 7-phenyl-pyrroloquinolinone 3-amide derivatives as potent antimitotic agents” (Eur J Med Chem, 2017).

The structures appear in SMILES notation. Active and inactive are the calls of the source. The rule behind the calls is not given here.

Data set [1] relates to Liver. Briefly: Drug level in human liver microsomes treated with 3-Benzoyl-7-phenyl-6H-pyrrolo[3,2-f]quinolin-9-one at 10 uM after 60 mins by fluorescence based HPLC analysis. The format is ADME, microsome. Conditions: 1 h. In short, it runs like this:
(§1)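 Compound at 10 μM final in 0.1 M KH2PO4 pH 7.4 with 1.0 mg/mL pooled mixed-gender human liver microsomes, without or with 1 mM NADPH; buffer-only controls. Started with microsomes after 3-min equilibration and run at 37 °C for 0–60 min. Stopped with ice-cold acetonitrile, centrifuged, supernatant run on C18 HPLC with fluorescence detection (ex 344/em 493 nm). % remaining from peak area versus 0 min. Mean ± SD, n = 3–4.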
Background: Liver microsomes are a subcellular fraction often used to study metabolism.

Data set [2] has as its system HL-60. The data set can be described thus: Antiproliferative activity against human HL60 cells after 72 hrs by MTT assay. It is filed as functional. Conditions: HL-60, 72 h. In short, it runs like this: (§2)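 Compounds from 10 mM DMSO stocks. Cells seeded at 8 × 10^3 per well and held 18 h at 37 °C in humidified 5% CO2. Medium was then replaced with fresh medium holding graded compound concentrations, in triplicate, for 72 h at 37 °C. Viability was read by MTT. GI50 is the concentration giving 50% inhibition of proliferation. Mean ± SE of ≥3 independent dose-response experiments.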
Background: Formazan colour is commonly taken as a measure of viable cells.

The subject of data set [3] is PBL. The data set can be described thus: Antiproliferative activity against human PBL after 72 hrs by MTT assay. It is filed as cell-based. In short, it runs like this: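 PBL from healthy donors separated on a Lymphoprep gradient, washed, and held overnight at 1.0 × 10^6 cells/mL in RPMI-1640 with 10% FBS. Non-adherent resting cells resuspended at 5 × 10^5 cells/mL without PHA. Graded compound concentrations for 72 h, then MTT. Mean ± SEM of three separate experiments.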

The subject of data set [4] is HeLa. The data set can be described thus: Cell cycle arrest in human HeLa cells assessed as accumulation at G2/M phase at 100 nM after 24 hrs by propidium iodide staining based flow cytometry relative to control. The format is functional. In a few lines:
(§3)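 5 × 10^5 cells exposed to varying compound concentrations for 24 h. Cells collected, fixed in ice-cold 70% ethanol, and lysed in buffer with RNase A and 0.1% Triton X-100. PI-stained, then analysed by flow cytometry for phase distribution from DNA histograms. Mean of two independent experiments.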

Data set [5] has as its system Jurkat. Briefly: Cell cycle arrest in human Jurkat cells assessed as accumulation at G2/M phase at 100 nM after 24 hrs by propidium iodide staining based flow cytometry relative to control. The format is functional. In a few lines:
as §3
For orientation: Flow cytometry measures light scatter and fluorescence of single cells or particles in a stream.

Data set [6] deals with HeLa. The data set can be described thus: Cell cycle arrest in human HeLa cells assessed as reduction in S phase at 50 to 100 nM after 24 hrs by propidium iodide staining based flow cytometry relative to control. The format is functional. In a few lines: as §3
The subject of data set [7] is HeLa. Briefly: Cell cycle arrest in human HeLa cells assessed as reduction in G1 phase at 50 to 100 nM after 24 hrs by propidium iodide staining based flow cytometry relative to control. It is filed as functional. In short, it runs like this: as §3
The subject of data set [8] is HeLa. The data set can be described thus: Cell cycle arrest in human HeLa cells assessed as accumulation at G2/M phase after 24 hrs by propidium iodide staining based flow cytometry. It is filed as functional. In a few lines:
as §3

For data set [9], the system named is Jurkat. The data set can be described thus: Cell cycle arrest in human Jurkat cells assessed as accumulation at G2/M phase after 24 hrs by propidium iodide staining based flow cytometry. It is filed as functional. In a few lines:
as §3

The test system of data set [10] is CCRF-CEM. Briefly: Antiproliferative activity against human CCRF-CEM cells after 72 hrs by MTT assay. The format is functional. In short, it runs like this: as §2
In data set [11] the test system is RS4-11. The data set can be described thus: Antiproliferative activity against human RS4:11 cells after 72 hrs by MTT assay. The format is functional. Conditions: RS4-11, 72 h. In a few lines:
as §2

Data set [12] has as its system Jurkat. The data set can be described thus: Antiproliferative activity against human Jurkat cells after 72 hrs by MTT assay. The format is functional. In a few lines:
as §2

The test system of data set [13] is SEM cells. Briefly: Antiproliferative activity against human SEM cells after 72 hrs by MTT assay. It is filed as functional. In short, it runs like this:
as §2

Data set [14] has as its system MV4-11. Briefly: Antiproliferative activity against human MV4-11 cells after 72 hrs by MTT assay. The following applies: MV4-11, 72 h. It is filed as functional. In short, it runs like this:
as §2

Data set [15] relates to THP-1. Briefly: Antiproliferative activity against human THP1 cells after 72 hrs by MTT assay. It is filed as functional. Conditions: THP-1, 72 h. In a few lines: as §2
Data set [16] relates to HeLa. The data set can be described thus: Antiproliferative activity against human HeLa cells after 72 hrs by MTT assay. The format is functional. In short, it runs like this:
as §2

The test system of data set [17] is A549. The data set can be described thus: Antiproliferative activity against human A549 cells after 72 hrs by MTT assay. It is filed as functional. The following applies: A549, 72 h. In short, it runs like this:
as §2

Data set [18] deals with HT-29. Briefly: Antiproliferative activity against human HT-29 cells after 72 hrs by MTT assay. The following applies: HT-29, 72 h. The format is functional. In short, it runs like this:
as §2

Data set [19] deals with MCF7. Briefly: Antiproliferative activity against human MCF7 cells after 72 hrs by MTT assay. It is filed as functional. Conditions: MCF7, 72 h. In short, it runs like this:
as §2

The subject of data set [20] is PBL. The data set can be described thus: Antiproliferative activity against phytohematoaglutinin-stimulated human PBL after 72 hrs by MTT assay. It is filed as cell-based. In short, it runs like this:
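Donor PBL isolated on a Lymphoprep gradient and rested overnight in RPMI-1640 with 10% FBS. Non-adherent cells resuspended at 5 × 10^5 cells/mL in growth medium with 2.5 μg/mL PHA. Graded compound concentrations added; viability by MTT at 72 h. Mean ± SEM of three separate experiments.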

A short description of data set [21]: Selectivity index, ratio of IC50 for phytohematoaglutinin-stimulated human PBL to GI50 for human CCRF-CEM cells. In a few lines: (§4)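 Ratio of two 72 h MTT viability values. Healthy-donor PBL were isolated on a density gradient, rested overnight, then seeded as non-adherent cells at 5 × 10^5 cells/mL with 2.5 μg/mL PHA and exposed to graded compound concentrations. Leukemia cells were grown in RPMI-1640 with 10% FBS, seeded at 8 × 10^3 cells/well, pre-incubated 18 h at 37 °C, and dosed in triplicate.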

Data set [22] in a line: Selectivity index, ratio of IC50 for phytohematoaglutinin-stimulated human PBL to GI50 for human Jurkat cells. In a few lines:
as §4

A short description of data set [23]: Inhibition of bovine brain tubulin assembly preincubated for 20 mins followed by GTP addition by turbidometric method. Set-up: species or system Bos taurus. In short, it runs like this:
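Varying compound concentrations pre-incubated with 10 μM bovine brain tubulin in glutamate buffer at 30 °C, then chilled to 0 °C. GTP added to 0.4 mM final, mixture warmed to 30 °C, turbidity followed at 350 nm.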

The species named for data set [24] is Bos taurus. The data set can be described thus: Inhibition of [3H]colchicine binding to bovine brain tubulin at 5 uM relative to control. In a few lines: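 Reaction mixtures held 1 μM tubulin, 5 μM [3H]colchicine and 5 μM test compound. Inhibition of bound radiolabel measured relative to control.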
Data set [25] deals with HeLa. Briefly: Induction of ROS generation in human HeLa cells at 10 to 100 nM after 24 to 48 hrs by H2-DCFDA staining based flow cytometry. It is filed as functional, cell-based. In short, it runs like this:
(§5)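 Cells exposed for 24 or 48 h at the indicated concentrations, then loaded with H2-DCFDA. ROS read as oxidised DCF fluorescence by flow cytometry. Mean ± SEM of three independent experiments.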

Data set [26] has as its system Jurkat. The data set can be described thus: Induction of ROS generation in human Jurkat cells at 10 to 100 nM after 24 to 48 hrs by H2-DCFDA staining based flow cytometry. The format is functional, cell-based. In short, it runs like this: as §5
Data set [27] is described as follows: Metabolic stability in human liver microsomes assessed as parent compound remaining at 10 uM after 60 mins by fluorescence based HPLC analysis. The format is ADME, microsome. The following applies: read-out: Stability. In short, it runs like this:
as §1

Data set [28] has as its system Liver. The data set can be described thus: Metabolic stability in human liver microsomes at 10 uM after 60 mins in presence of NADPH by fluorescence based HPLC analysis. The format is ADME, microsome. Conditions: 1 h. In short, it runs like this:
as §1

Data set [29] concerns Liver. Briefly: Drug metabolism in human liver microsomes assessed as 7-phenyl-3H-pyrrolo[3,2-f]quinolin-9(6H)-one formation at 10 uM after 60 mins by fluorescence based HPLC analysis. Conditions: 1 h. The format is ADME, microsome. In short, it runs like this: as §1

As for `O=c1cc(-c2ccccc2)[nH]c2ccc3[nH]ccc3c12`, the Drug metabolism entry in data set [1] was “Metabolite_Detected”.
On to `O=C(c1ccccc1)n1ccc2c3c(=O)cc(-c4ccccc4)[nH]c3ccc21`, for which the 50% growth inhibitory concentration (GI50) (usually the concentration giving 50% growth inhibition) is 2 nM in [2]; 12 nM in [10]; 0.3 nM in data set [11]; 16 nM in data set [12]; 0.9 nM in data set [13]; 2 nM in data set [14]. Further, the 50% growth inhibitory concentration (GI50) in [15] stood at 5 nM; in data set [16], 0.2 nM; in data set [17], 10 nM; in [18] it was 0.1 nM; in data set [19], 0.2 nM. Besides, the IC50 (commonly the concentration that inhibits the measured activity by half) in data set [3] came to 28000 nM; in [20] it was 15200 nM; in data set [23] it was 890 nM. In addition, the Activity in [4] was over 50%; in [5], over 50%; in data set [8], “Dose-dependent effect”; in [9], “Dose-dependent effect”. Moreover, the result in data set [6], in data set [7], in [25] and in data set [26] was Active. The “Selectivity Index” value in [21] and in data set [22] was 1000 - 2000 throughout. Further, the inhibition (commonly the relative decrease from the control value, in per cent) in [24] is 70%. The remaining at 1 h, 10 µM in data set [27] is over 60%. In addition, the Stability result in data set [28] is on record as “Stable”. The Drug metabolism result in data set [29] is listed as “Metabolite_Detected”.
